18 molecules from ChEMBL document CHEMBL1138476 (J Med Chem, 2009) can be followed below.

pIC50: −log10 of the molar value.

The target in data set [1] is T1, Corticotropin-releasing factor receptor 1 (Rattus norvegicus, UniProt P35353).
T1 sequence (P35353 whole entry): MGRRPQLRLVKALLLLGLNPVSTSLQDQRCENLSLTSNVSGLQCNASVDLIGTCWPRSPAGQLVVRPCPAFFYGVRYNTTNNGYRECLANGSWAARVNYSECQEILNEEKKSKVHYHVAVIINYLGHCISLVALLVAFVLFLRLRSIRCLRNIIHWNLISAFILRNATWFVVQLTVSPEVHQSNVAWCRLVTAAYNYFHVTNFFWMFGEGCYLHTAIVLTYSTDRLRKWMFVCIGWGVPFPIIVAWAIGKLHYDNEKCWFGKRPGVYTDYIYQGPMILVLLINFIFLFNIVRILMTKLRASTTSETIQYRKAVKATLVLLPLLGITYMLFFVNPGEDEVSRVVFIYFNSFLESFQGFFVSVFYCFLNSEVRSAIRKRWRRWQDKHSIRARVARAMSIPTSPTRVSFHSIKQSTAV
Put plainly: Displacement of [125I]Tyro-rat/human CRF from CRF1 receptor in rat cortical membrane by gamma counting. Type of data set: cell membranes. Summed up: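 Binding to CRF receptors in rat cortical homogenate.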

Data set [2] in a line: AUC in Beagle dog at 1 mg/kg, po by cassette dosing. Type of data set: ADME, organism-based, Canis lupus familiaris. Also on record: dose 1 mg/kg, route oral. The conditions noted are these: plasma.
A short description of data set [3]: Cmax in Beagle dog at 1 mg/kg, po by cassette dosing. Type of data set: ADME, organism-based, Canis lupus familiaris. Also on record: dose 1 mg/kg, route oral. The conditions noted are these: in vivo.
The nature of data set [4]: Half life in Beagle dog at 1 mg/kg, po by cassette dosing. The class given is ADME, organism-based, Canis lupus familiaris. Also on record: dose 1 mg/kg, route oral. The following applies: in vivo.
For data set [5], the system named is Rattus norvegicus. Put plainly: Effect on gastrointestinal motility in fasted Sprague-Dawley rat assessed as distance of charcoal moved from stomach to cecum at 3 mg/kg, po (RVb= 42.1+/-1.8 %).
The test system of data set [6] is Rattus norvegicus. Put plainly: Effect on gastrointestinal motility in fasted Sprague-Dawley rat assessed as distance of charcoal moved from stomach to cecum at 0.3 mg/kg, ip (RVb= 38.4+/-3.8 %). The conditions noted are these: route intraperitoneal. The class given is functional, Caecum.
For data set [7], the system named is Rattus norvegicus. Put plainly: Toxicity in rat assessed as time spent on rotarod at 3 mg/kg, po after 1 hr by rotarod test. The class given is organism-based. The following applies: in vivo. Also on record: dose 3 mg/kg, route oral. Summed up:
(§1)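 Rats, n = 8 per dose, dosed po in 0.25% Methocel 1 h before testing, at 0, 1.0, 3.0, 10, 30 and 100 mg/kg. Read-out is time on rotorod (s), mean ± SEM, compared with the vehicle (zero-dose) group.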
(In general: In the rotarod test animals must keep their balance on a rotating rod.)

In data set [8] the test system is Rattus norvegicus. In words: Toxicity in rat assessed as total distance traveled at 10 mg/kg, po after 1 hr by spontaneous locomotor test. Type of data set: functional. Put shortly:
(§2)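 Rat spontaneous locomotor activity test with oral dosing in 0.25% Methocel 1 h before testing, at doses up to 100 mg/kg. Values are mean ± SEM, with N rats per group, compared with the vehicle (zero-dose) group.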

Data set [9] relates to Rattus norvegicus. In words: Toxicity in rat assessed as time spent on rotarod at 10 mg/kg, po after 1 hr by rotarod test. Type of data set: organism-based. Also on record: dose 10 mg/kg, route oral. The following applies: in vivo. Summed up:
as §1

The subject of data set [10] is Rattus norvegicus. Put plainly: Toxicity in rat assessed as total distance traveled at 100 mg/kg, po after 1 hr by spontaneous locomotor test. Type of data set: organism-based. Also on record: dose 100 mg/kg, route oral. The following applies: in vivo. Summed up: as §2
Data set [11] relates to Rattus norvegicus. In words: Toxicity in rat assessed as total distance traveled at 3 mg/kg, po after 1 hr by spontaneous locomotor test. The following applies: in vivo. Type of data set: organism-based. Also on record: dose 3 mg/kg, route oral. Put shortly:
as §2

In data set [12] the test system is Rattus norvegicus. In words: Toxicity in rat assessed as total distance traveled at 30 mg/kg, po after 1 hr by spontaneous locomotor test. The class given is functional. Summed up: as §2
The subject of data set [13] is Rattus norvegicus. Put plainly: Toxicity in rat assessed as time spent on rotarod at 30 mg/kg, po after 1 hr by rotarod test. The class given is organism-based. Also on record: dose 30 mg/kg, route oral. The conditions noted are these: in vivo. Summed up:
as §1

A word on the pIC50: it is −log10 of the IC50, conventionally taken in molar units. A lower pIC50 goes with a high IC50. One may read the AUC as concentration integrated over time. The low end stands for low exposure, the high end for high exposure. Broadly, the Cmax is the peak of the concentration-time curve. What is called half-life is how long it takes for the measured level to halve.

In [1], `COCCN(CCOC)c1nc(C)nc2c(-c3cnc(N(C)C)cc3C)c(C)nn12` had a pIC50 of 7.04.
Same read-out and setting: the result for `CCN(CC)c1nc(C)nc2c(-c3cnc(OC)cc3C)c(C)nn12` reads 7.84; that for `CCC(CC)Nc1nc(C)nc2c(-c3cnc(OC)cc3C)c(C)nn12`, 8.52; that for `CCCCN(CCC)c1nc(C)nc2c(-c3ccc(OC)nc3C)c(C)nn12`, 8.62.
`CCCN(C)c1nc(C)nc2c(-c3ccc(OC)nc3C)c(C)nn12` showed a pIC50 in data set [1] of 7.75.
Same read-out and setting: next, `CCCCN(C)c1nc(C)nc2c(-c3ccc(OC)nc3C)c(C)nn12`: 8.09; `COCCN(CCOC)c1nc(C)nc2c(-c3cnc(OC)cc3C)c(C)nn12`: 7.62.
On the same count and under the same terms, the result for `CCCCN(CC)c1nc(C)nc2c(-c3ccc(OC)nc3C)c(C)nn12` reads 8.31.
In data set [2], `COCCN(CCOC)c1nc(C)nc2c(-c3ccc(OC)nc3C)c(C)nn12` had an AUC of 1.47 µM·h. Also, the pIC50 in data set [1] was 8.07. The molecule further came in with a Cmax in data set [3] of 275 nM. In [4], this molecule had a half-life of 10.3 h.
In turn, `COCCNc1nc(C)nc2c(-c3c(C)cc(N(C)C)nc3C)c(C)nn12` gave a pIC50 in [1] of less than 5.00.
Consider `COCCN(CC1CC1)c1nc(C)nc2c(-c3ccc(OC)nc3C)c(C)nn12`, for which, in data set [2], the exposure (AUC) was found to be 1.73 µM·h. The same molecule had a pIC50 in data set [1] of 8.51. Further, the peak level in data set [3] (Cmax) was 314 nM. In data set [4], the half-life is 11.4 h.
For the molecule `CCCN(CC1CC1)c1nc(C)nc2c(-c3ccc(OC)nc3C)c(C)nn12`, in [1], the pIC50 was 8.80.
The same measure, in the same setting: the result for `CCC(CC)Nc1nc(C)nc2c(-c3ccc(OC)nc3C)c(C)nn12` reads 8.51.
For the molecule `CCC(CC)Nc1nc(C)nc2c(-c3cnc(N(C)C)cc3C)c(C)nn12`, in data set [1], the pIC50 was 7.61.
`CCN(CC)c1nc(C)nc2c(-c3cnc(N(C)C)cc3C)c(C)nn12` showed a pIC50 in [1] of 7.86.
`CN1[C@@H]2CC[C@H]1C[C@@H](OC(=O)C(CO)c1ccccc1)C2` (mixture of isomers) [ATROPINE]: the Activity in the data set with Rattus norvegicus [5] is 27.5%.
As for `C[N+](C)(C)CCOC(N)=O.[Cl-]` [CARBACHOL], the Activity in the data set with Rattus norvegicus [6] was 55.8%.
As to `CNC1=Nc2ccc(Cl)cc2C(c2ccccc2)=[N+]([O-])C1` [CHLORDIAZEPOXIDE], the Time with Rattus norvegicus [7] stood at 227 s; in the data set on Rattus norvegicus [9], 128 s; in the data set with Rattus norvegicus [13], 114 s. The Activity is 3981 cm in the data set on Rattus norvegicus [8], 1062 cm with Rattus norvegicus [10], 4624 cm in the data set with Rattus norvegicus [11] and 2162 cm in the data set on Rattus norvegicus [12].
